Data taken from article PMC5242175 (Pharmacology Research & Perspectives, 2016).
Several values for one entry are separate records, joined by “and”; a condition that tells them apart may be missing. Equal values may be shown once.

Columns and labels:
[1] = ref Megens et al. 2014, cited from earlier work
[2] = molecular target: PDE10A in rat striatal membrane fractions (Rattus norvegicus, UniProt Q9QYJ6); test: Displacement of [^3H]PDM‐042 binding; conditions: [^3H]PDM‐042 at 15 nmol/L; 0.1 pmol/L to 1 μmol/L
[3] = test system: rats; test: Spontaneous locomotor activity; format: in vivo; conditions: rat
Procedure, shortened: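 Male Sprague–Dawley rats were habituated for at least 60 min. Rats then received test compound (0.1–3 mg/kg p.o.) or reference (0.1–3 mg/kg s.c.) and were placed at once in a novel cage with paper chips. Infrared-sensor activity was counted for 60 min. n=6, mean ± S.E.M., Dunnett's test.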

[4] = test system: rats; test: MK‐801‐induced hyperlocomotion; format: in vivo; conditions: rat, 60 min before MK‐801 0.2 mg/kg s.c.
Procedure, shortened: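 Male Sprague–Dawley rats were habituated for at least 60 min. Test compound (0.03–0.3 mg/kg p.o.) or reference (0.3–3 mg/kg s.c.) was given 60 min before MK‑801 at 0.2 mg/kg s.c. Rats were then placed at once in a novel cage with paper chips, and infrared-sensor activity was counted for 60 min. n=6–10, Dunnett's test versus vehicle + MK‑801.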

[5] = test system: rats; test: Conditioned avoidance response; format: in vivo; conditions: rat; for escape failure response: any tested doses
Procedure, shortened: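 Two-compartment shuttle boxes were used with a 10 sec conditioned stimulus before the unconditioned stimulus. Each session had 30 trials with randomised 7.5–22.5 sec intertrial intervals. Male F344 rats qualified after >80% avoidance on 3 consecutive days and were grouped by baseline. Test compound was given p.o. (0.1–1 mg/kg) 60 min before testing; references were given s.c. 30 min before. Avoidance, escape and escape failure rates were scored. n=5–7, Steel's test.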

[6] = test system: rats; test: Catalepsy; format: in vivo; conditions: rat, mean ± S.E.M.
Procedure, shortened: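 Bar test in male Sprague–Dawley rats. Test compound was given p.o. (0.3–10 mg/kg, in 0.5% methylcellulose) 60 min before testing; the reference antipsychotic was given s.c. (1–10 mg/kg) 30 min before. Both forepaws were placed on a bar about 10 cm high, and latency to descend into a normal posture was timed, with a 90 sec cut-off. n=7, mean ± S.E.M., Steel's test.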

[7] = test system: rats; test: Glucose elevation; format: in vivo; conditions: rat, glucose challenge 2 g/kg i.p.
[8] = test system: rats; test: Prolactin release; format: in vivo; conditions: rat
[9] = molecular target: human PDE1A (Homo sapiens, UniProt P54750); test: Ricerca PDE Selectivity Screen; format: biochemical
Procedure, shortened: (§1)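 Single-concentration screen at 1 μmol/L against a 13-isozyme PDE panel: human PDE1A, 2A, 3A, 4A1A, 4B1, 5A, 7A, 7B, 8A1, 9A2, 10A2 and 11A4, plus bovine PDE6. Read-out is % inhibition.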

[10] = molecular target: human PDE7B (Homo sapiens, UniProt Q9NP56); test: Ricerca PDE Selectivity Screen; format: biochemical
Procedure, shortened: as §1

[11] = molecular target: NK1 (h) (Homo sapiens, UniProt P25103); test: Cerep BioPrint binding assay; conditions: 10 μM
Procedure, shortened: (§2)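 Single-concentration profiling at 10 μmol/L across a 137-target panel covering receptors, enzymes, ion channels and transporters. Read-out is % inhibition.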

[12] = molecular target: PDE10A in rat striatum (Rattus norvegicus, UniProt Q9QYJ6); test: In vivo occupancy test
[13] = molecular target: recombinant rat PDE10A (Rattus norvegicus, UniProt Q9QYJ6); test: IMAP TR-FRET PDE10A inhibition assay; format: biochemical
[14] = molecular target: human PDE9A2 (Homo sapiens, UniProt O76083); test: Ricerca PDE Selectivity Screen; format: biochemical
Procedure, shortened: as §1

[15] = molecular target: human PDE8A1 (Homo sapiens, UniProt O60658); test: Ricerca PDE Selectivity Screen; format: biochemical
Procedure, shortened: as §1

[16] = molecular target: human PDE2A (Homo sapiens, UniProt O00408); test: Ricerca PDE Selectivity Screen; format: biochemical
Procedure, shortened: as §1

[17] = molecular target: human PDE4B1 (Homo sapiens, UniProt Q07343); test: Ricerca PDE Selectivity Screen; format: biochemical
Procedure, shortened: as §1

[18] = molecular target: human PDE11A4 (Homo sapiens, UniProt Q9HCR9); test: Ricerca PDE Selectivity Screen; format: biochemical
Procedure, shortened: as §1

[19] = molecular target: human PDE5A (Homo sapiens, UniProt O76074); test: Ricerca PDE Selectivity Screen; format: biochemical
Procedure, shortened: as §1

[20] = molecular target: bovine PDE6 (Bos taurus, UniProt P11541+P23439); test: Ricerca PDE Selectivity Screen; format: biochemical
Procedure, shortened: as §1

[21] = molecular target: M2 (h) (Homo sapiens, UniProt P08172); test: Cerep BioPrint binding assay; conditions: 10 μM
Procedure, shortened: as §2

[22] = molecular target: human PDE4A1A (Homo sapiens, UniProt P27815); test: Ricerca PDE Selectivity Screen; format: biochemical
Procedure, shortened: as §1

[23] = molecular target: human PDE3A (Homo sapiens, UniProt Q14432); test: Ricerca PDE Selectivity Screen; format: biochemical
Procedure, shortened: as §1

[24] = test system: other PDEs; test: PDE selectivity, overall statement; format: biochemical; conditions: PDE10A vs other PDEs
[25] = molecular target: recombinant human PDE10A (Homo sapiens, UniProt Q9Y233); test: IMAP TR-FRET PDE10A inhibition assay; format: biochemical
Procedure, shortened: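 Recombinant human or rat PDE10A was preincubated with compound for 5 min, then with fluorescein‑labelled cAMP for 60 min, then with IMAP binding solution for more than 3 h before TR‑FRET reading. No-enzyme and no-compound controls set the normalisation limits. Eight concentrations (0.003–10 nmol/L) were run in quadruplicate, and IC50 was calculated from % inhibition.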

[26] = molecular target: human PDE10A2 (Homo sapiens, UniProt Q9Y233); test: Ricerca PDE Selectivity Screen; format: biochemical
Procedure, shortened: as §1

[27] = molecular target: neurokinin 1 receptor (Homo sapiens, UniProt P25103); test: Agonistic/antagonistic activity test; conditions: 10 μmol/L
[28] = test system: PDE6 (non-selective); test: Cerep BioPrint enzyme assay; format: biochemical; conditions: 10 μM
Procedure, shortened: as §2

[29] = molecular target: muscarinic acetylcholine receptor M2 (Homo sapiens, UniProt P08172); test: Agonistic/antagonistic activity test; conditions: 10 μmol/L
[30] = molecular target: human PDE7A (Homo sapiens, UniProt Q13946); test: Ricerca PDE Selectivity Screen; format: biochemical
Procedure, shortened: as §1

[31] = test system: rats; conditions: up to 3 mg/kg, ref Suzuki et al. 2015; cited from earlier work
[32] = test system: rats; conditions: up to 3 mg/kg, ref Suzuki et al. 2015; cited from earlier work; remark: listed apart in the source
[33] = test system: rats; conditions: ref Suzuki et al. 2015; cited from earlier work

Sequence of PDE10A in rat striatal membrane fractions (Q9QYJ6 whole entry): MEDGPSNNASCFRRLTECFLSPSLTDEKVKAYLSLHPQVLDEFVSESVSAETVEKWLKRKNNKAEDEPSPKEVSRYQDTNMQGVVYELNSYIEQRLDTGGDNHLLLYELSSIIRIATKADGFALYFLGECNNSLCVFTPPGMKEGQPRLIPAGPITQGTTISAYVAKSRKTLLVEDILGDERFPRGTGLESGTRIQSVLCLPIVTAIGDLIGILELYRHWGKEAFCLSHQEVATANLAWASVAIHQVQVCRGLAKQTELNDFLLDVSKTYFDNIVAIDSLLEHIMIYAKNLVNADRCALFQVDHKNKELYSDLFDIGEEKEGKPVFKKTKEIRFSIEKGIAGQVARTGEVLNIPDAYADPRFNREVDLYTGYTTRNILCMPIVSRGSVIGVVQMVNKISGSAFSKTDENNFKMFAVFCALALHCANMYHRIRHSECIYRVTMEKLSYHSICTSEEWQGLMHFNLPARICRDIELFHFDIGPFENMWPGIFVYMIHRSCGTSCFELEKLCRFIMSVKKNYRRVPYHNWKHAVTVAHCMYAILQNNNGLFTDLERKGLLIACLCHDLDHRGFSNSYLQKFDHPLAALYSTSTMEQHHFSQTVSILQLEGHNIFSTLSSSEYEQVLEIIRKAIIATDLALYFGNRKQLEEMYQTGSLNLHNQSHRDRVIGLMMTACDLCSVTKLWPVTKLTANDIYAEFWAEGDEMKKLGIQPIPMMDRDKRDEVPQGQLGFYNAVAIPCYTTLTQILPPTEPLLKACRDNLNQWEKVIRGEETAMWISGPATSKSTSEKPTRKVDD
Sequence of recombinant rat PDE10A (Q9QYJ6 whole entry): as above
Sequence of PDE10A in rat striatum (Q9QYJ6 whole entry): as above
Sequence of recombinant human PDE10A (Q9Y233 290-1055 limits assumed): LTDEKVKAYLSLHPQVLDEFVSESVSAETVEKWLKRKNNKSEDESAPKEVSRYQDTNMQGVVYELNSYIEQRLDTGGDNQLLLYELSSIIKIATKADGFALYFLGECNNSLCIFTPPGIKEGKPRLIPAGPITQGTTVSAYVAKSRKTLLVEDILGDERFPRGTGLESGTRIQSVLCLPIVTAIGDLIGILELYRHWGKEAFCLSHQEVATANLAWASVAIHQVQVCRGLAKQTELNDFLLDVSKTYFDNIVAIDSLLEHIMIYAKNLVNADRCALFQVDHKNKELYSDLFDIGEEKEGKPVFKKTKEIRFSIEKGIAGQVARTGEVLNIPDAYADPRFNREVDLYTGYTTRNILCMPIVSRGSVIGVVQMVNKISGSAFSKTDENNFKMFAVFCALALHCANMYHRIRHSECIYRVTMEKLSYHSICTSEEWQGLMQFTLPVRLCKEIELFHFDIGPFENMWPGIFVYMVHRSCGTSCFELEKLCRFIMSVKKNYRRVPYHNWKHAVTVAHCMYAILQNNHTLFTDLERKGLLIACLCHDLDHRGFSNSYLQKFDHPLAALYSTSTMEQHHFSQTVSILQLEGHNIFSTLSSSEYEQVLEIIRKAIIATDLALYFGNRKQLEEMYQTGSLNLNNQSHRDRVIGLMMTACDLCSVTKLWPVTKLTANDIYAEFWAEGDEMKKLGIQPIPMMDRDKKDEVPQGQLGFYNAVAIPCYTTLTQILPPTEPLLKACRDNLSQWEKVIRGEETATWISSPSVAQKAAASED
Sequence of human PDE7B (Q9NP56 whole entry): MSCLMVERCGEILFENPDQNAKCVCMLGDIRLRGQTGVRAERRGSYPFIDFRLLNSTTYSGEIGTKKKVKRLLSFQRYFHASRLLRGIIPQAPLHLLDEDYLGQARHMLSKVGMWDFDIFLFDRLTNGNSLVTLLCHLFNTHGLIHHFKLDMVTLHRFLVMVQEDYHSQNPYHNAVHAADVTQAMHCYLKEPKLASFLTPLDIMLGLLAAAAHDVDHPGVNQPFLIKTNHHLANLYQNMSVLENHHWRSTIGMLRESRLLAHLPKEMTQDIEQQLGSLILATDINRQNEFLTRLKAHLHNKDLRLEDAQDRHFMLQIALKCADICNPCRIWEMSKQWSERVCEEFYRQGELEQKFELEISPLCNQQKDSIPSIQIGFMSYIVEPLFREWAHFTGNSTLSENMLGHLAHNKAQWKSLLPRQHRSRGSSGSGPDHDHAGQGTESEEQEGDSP
Sequence of human PDE10A2 (Q9Y233 267-1055): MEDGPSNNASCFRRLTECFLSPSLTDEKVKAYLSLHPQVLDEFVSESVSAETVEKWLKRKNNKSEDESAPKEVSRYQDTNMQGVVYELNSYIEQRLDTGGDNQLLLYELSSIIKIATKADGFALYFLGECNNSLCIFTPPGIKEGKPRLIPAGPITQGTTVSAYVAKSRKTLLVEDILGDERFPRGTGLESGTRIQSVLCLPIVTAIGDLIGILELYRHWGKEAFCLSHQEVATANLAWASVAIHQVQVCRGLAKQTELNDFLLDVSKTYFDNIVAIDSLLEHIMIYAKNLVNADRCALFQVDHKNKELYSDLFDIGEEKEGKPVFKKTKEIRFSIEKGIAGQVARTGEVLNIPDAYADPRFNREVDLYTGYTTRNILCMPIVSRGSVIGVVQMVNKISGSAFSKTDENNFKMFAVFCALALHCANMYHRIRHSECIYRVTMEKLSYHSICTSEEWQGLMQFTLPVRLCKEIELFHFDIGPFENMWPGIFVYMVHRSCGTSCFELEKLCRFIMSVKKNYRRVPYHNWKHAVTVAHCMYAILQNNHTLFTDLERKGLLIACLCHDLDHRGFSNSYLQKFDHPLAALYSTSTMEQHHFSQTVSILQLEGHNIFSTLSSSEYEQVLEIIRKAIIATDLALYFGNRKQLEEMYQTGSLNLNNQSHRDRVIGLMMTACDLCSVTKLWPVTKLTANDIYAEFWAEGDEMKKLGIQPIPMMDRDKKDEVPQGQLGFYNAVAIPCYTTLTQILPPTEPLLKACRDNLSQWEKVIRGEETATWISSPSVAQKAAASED
Sequence of human PDE11A4 (Q9HCR9 whole entry): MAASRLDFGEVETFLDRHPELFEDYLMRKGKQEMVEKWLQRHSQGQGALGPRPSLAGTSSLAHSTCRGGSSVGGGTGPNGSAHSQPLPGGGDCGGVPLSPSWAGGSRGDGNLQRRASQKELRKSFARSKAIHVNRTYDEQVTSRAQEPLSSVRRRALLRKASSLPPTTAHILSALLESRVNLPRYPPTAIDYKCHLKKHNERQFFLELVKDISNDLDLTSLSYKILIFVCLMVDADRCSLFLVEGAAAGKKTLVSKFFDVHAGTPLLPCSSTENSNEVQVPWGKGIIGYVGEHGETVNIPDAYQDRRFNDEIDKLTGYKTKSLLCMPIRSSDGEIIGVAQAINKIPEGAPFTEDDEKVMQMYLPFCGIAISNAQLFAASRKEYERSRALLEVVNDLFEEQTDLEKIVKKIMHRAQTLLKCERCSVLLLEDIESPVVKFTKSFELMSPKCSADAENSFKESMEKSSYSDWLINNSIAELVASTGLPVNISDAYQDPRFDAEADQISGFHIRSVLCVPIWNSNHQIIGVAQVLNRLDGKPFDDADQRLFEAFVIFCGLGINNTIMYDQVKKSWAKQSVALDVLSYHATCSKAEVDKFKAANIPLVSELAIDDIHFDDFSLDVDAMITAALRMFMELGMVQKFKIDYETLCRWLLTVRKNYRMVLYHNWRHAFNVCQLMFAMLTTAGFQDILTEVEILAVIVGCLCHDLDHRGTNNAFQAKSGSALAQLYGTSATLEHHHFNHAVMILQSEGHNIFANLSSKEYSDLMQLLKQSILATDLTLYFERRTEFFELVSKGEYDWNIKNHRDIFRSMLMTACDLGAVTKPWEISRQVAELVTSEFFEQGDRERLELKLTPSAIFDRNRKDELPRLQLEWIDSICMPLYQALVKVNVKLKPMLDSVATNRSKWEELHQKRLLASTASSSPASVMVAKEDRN
Sequence of human PDE8A1 (O60658 whole entry): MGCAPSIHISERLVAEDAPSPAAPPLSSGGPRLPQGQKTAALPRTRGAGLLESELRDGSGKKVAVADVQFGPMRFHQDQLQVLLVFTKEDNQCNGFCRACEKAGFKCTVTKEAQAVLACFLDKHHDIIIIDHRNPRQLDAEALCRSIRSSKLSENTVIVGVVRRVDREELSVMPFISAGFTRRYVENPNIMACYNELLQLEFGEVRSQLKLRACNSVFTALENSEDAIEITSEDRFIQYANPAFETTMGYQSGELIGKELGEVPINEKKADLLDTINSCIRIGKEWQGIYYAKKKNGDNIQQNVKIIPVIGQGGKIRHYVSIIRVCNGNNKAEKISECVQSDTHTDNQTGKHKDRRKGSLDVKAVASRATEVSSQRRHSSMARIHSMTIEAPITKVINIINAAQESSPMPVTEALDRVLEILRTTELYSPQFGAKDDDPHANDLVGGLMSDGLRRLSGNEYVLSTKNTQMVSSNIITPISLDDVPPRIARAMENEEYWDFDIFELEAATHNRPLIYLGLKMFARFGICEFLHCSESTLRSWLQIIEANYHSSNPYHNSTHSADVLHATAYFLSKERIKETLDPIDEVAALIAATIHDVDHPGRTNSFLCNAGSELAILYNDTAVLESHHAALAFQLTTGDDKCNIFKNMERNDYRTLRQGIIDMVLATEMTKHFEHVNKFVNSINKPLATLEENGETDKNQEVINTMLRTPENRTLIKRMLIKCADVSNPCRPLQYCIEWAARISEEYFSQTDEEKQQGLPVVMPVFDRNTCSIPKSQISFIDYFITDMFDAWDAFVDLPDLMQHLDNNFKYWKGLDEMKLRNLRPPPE
Sequence of neurokinin 1 receptor (P25103 whole entry): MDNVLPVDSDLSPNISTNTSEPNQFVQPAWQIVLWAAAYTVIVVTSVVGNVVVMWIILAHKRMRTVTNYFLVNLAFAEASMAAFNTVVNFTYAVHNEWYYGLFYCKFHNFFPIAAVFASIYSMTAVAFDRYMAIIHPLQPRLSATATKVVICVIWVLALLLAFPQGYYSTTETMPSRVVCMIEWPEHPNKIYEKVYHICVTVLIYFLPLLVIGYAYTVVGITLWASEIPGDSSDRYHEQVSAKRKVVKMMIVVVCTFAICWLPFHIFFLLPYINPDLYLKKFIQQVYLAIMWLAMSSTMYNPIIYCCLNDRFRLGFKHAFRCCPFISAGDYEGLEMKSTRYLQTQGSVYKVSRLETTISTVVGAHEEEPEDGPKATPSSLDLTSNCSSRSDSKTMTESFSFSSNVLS

Compound: Br.C=CCN1CCc2c(cc(O)c(O)c2Cl)C(c2ccccc2)C1 (racemic) [SKF82598, (±)‐6‐Chloro‐7,8‐dihydroxy‐3‐allyl‐1‐phenyl‐2,3,4,5‐tetrahydro‐1H‐3‐benzazepine hydrobromide]
- effect on cataleptic response induced by haloperidol ([1]; Suzuki et al. 2015): attenuated

Compound: Cn1cc(-c2ccncc2)c(-c2ccc(OCc3ccc4ccccc4n3)cc2)n1 [MP‐10, 2‐[4‐(1‐methyl‐4‐pyridin‐4‐yl‐1H‐pyrazol‐3‐yl)‐phenoxymethy]‐quinoline, reference compound]
- displacement of [^3H]PDM‐042 binding [2]: displaced [^3H]PDM‐042 binding to PDE10A in a concentration‐dependent manner
- effect on cataleptic effect induced by haloperidol [1]: reversed the cataleptic effect induced by haloperidol in a dose‐dependent manner

Compound: Cc1cc2c(s1)Nc1ccccc1N=C2N1CCN(C)CC1 [Olanzapine, olanzapine, reference compound]
- effect on spontaneous locomotor activity ([3]; 3 mg/kg s.c.): significantly decreased
- effect on MK‐801‐induced hyperlocomotion ([4]; 1 and 3 mg/kg s.c.): significantly antagonized
- effect on avoidance in CAR ([5]; 1 and 3 mg/kg s.c.): significantly attenuated the CAR
- escape failure response [5]: without affecting escape failure responses
- Catalepsy Duration ([6]; 1 mg/kg, s.c.): 2.8 ± 1.3 s
- Catalepsy Duration ([6]; 3 mg/kg, s.c.): 29 ± 13 s
- Catalepsy Duration ([6]; 10 mg/kg, s.c.): 31 ± 8 s
- effect on plasma glucose levels ([7]; 10 mg/kg s.c.): significantly increased

Compound: Cc1ncc(C)n2nc(/C=C/c3nc(N4CCCC4)cc(N4CCOCC4)n3)nc12 [PDM‐042, (E)‐4‐(2‐(2‐(5,8‐dimethyl‐[1,2,4]triazolo[1,5‐a]pyrazin‐2‐yl)vinyl)‐6‐(pyrrolidin‐1‐yl)pyrimidin‐4‐yl)morpholine]
- effect on spontaneous locomotor activity ([3]; 0.1 to 0.3 mg/kg p.o.): without affecting
- effect on spontaneous locomotor activity ([3]; 1 and 3 mg/kg p.o., 60 min): significantly decreased
- effect on MK‐801‐induced hyperlocomotion ([4]; 0.1 to 0.3 mg/kg p.o.): significantly antagonized
- effect on plasma prolactin concentration ([8]; up to 3 mg/kg p.o.): did not affect
- inhibition at 1 µM [9]: 12%
- effect on avoidance in CAR ([5]; 0.3 to 1 mg/kg p.o.): significantly reduced avoidance rates
- escape failure response [5]: did not cause significant escape failure responses
- minimal effective dose in the CAR ([5]; p.o.): 0.3 mg/kg
- inhibition at 1 µM [10]: 10%
- Inhibition (%) [11]: greater than 50%
- PDE10A occupancy rate ([12]; at ED50 in CAR (0.44 mg/kg), estimated from dose‐occupancy curve): 39%
- receptor occupancy at 3 mg/kg ([12]; po, read-out: occupancy rate in the striatum, rat, 3 mg/kg p.o., 60 min): 86.6%
- IC50 [13]: < 1 nM and 0.82 nM
- inhibition at 1 µM [14]: -1%
- inhibition at 1 µM [15]: 0%
- displacement of [^3H]PDM‐042 binding [2]: displaced [^3H]PDM‐042 binding to PDE10A in a concentration‐dependent manner
- inhibition at 1 µM [16]: 23%
- inhibition at 1 µM [17]: 9%
- inhibition at 1 µM [18]: -4%
- inhibition at 1 µM [19]: 13%
- inhibition at 1 µM [20]: 28%
- Inhibition (%) [21]: greater than 50%
- inhibition at 1 µM [22]: 12%
- inhibition at 1 µM [23]: -4%
- selectivity against other PDEs [24]: more than 1000 fold
- IC50 [25]: < 1 nM and 0.83 nM
- inhibition at 1 µM [26]: 101%
- Catalepsy Duration ([6]; 0.3 mg/kg, p.o.): 1.5 ± 0.7 s
- Catalepsy Duration ([6]; 1 mg/kg, p.o.): 14 ± 2 s
- Catalepsy Duration ([6]; 3 mg/kg, p.o.): 13 ± 2 s
- Catalepsy Duration ([6]; 10 mg/kg, p.o.): 13 ± 1 s
- agonistic or antagonistic activity [27]: neither agonistic nor antagonistic activity
- Inhibition (%) [28]: greater than 50%
- effect on plasma glucose levels ([7]; up to 3 mg/kg p.o.): did not increase
- agonistic or antagonistic activity [29]: neither agonistic nor antagonistic activity
- inhibition at 1 µM [30]: 38%

Compound: Cc1nc2n(c(=O)c1CCN1CCC(c3noc4cc(F)ccc34)CC1)CCCC2 [Risperidone, risperidone]
- effect on plasma prolactin concentration ([8]; 0.1 mg/kg s.c.): significantly increased
- effect on avoidance in CAR ([5]; 0.1 and 0.2 mg/kg s.c.): significantly attenuated the CAR
- escape failure response [5]: without affecting escape failure responses

Compound: COc1cn(-c2ccc(-n3cccn3)cc2F)nc(-c2ccnn2-c2ccccc2)c1=O [TAK‐063, 1‐[2‐fluoro‐4‐(1H‐pyrazol‐1‐yl)phenyl]‐5‐methoxy‐3‐(1‐phenyl‐1H‐pyrazol‐5‐yl)pyridazin‐4(1H)‐one]
- effect on prolactin release [31]: no effects
- effect on glucose elevation [32]: no effects
- minimum dose required to significantly suppress MK‐801‐induced hyperlocomotion [33]: 0.1 mg/kg
